Screens from PubChem.
Shown are actives, neighbours in structure and some others; about 4% of the full set was active somewhere.
S1P3 antagonist = antagonists of human S1P3 receptor; 0.27% of 170,000 active; Q99500; CHO S1P3 NFAT-BLA reporter, FRET fluorescence, antagonist mode; AID 485; inhibition, % at 4.98 µM;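 active = inhibition above the plate cutoff, the mean inhibition of test wells on that plate plus 3 SD, cut at about 28% in these data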;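 note: cells challenged with S1P at its EC80 of 0.8 µM; blue over green emission ratio from cleaved BLA substrate after 4 h stimulation; 0% = S1P-stimulated wells and 100% = unstimulated DMSO-only wells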
CHOP inhibitor = blocks CHOP induction under ER stress | CHO-K1 CHOP-promoter luciferase, tunicamycin-induced, 15-18 h | AID 2732 | 3.8% of 220,000 active | inhibition, % at 10 µM;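 active = compounds that reduced the stress-induced luciferase reporter signal by more than about 70% of percent inhibition, limit read from the data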;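 note: 0% = tunicamycin plus vehicle and 100% = wells without tunicamycin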
Hsp70 act = switches on Hsp70 transcription; HeLa Hsp70 promoter luciferase reporter, luminescence; scaled: vehicle 0, proteasome-inhibitor control 100%; activation, % at 10 µM; 0.04% of 200,000 active; AID 1203;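 active = activation above the mean across all tested compounds plus 3 SD, cutoff set per campaign, cut at about 5.5% in these data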;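 note: 100% = MG132 at 30 µM as the positive control and 0% = DMSO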
Mdm2 ligase inh = inhibitors of human Mdm2 E3 ubiquitin ligase; Q00987; cell-based MDM2 ubiquitination luciferase reporter, 2 h; 0 = plate control, 100 = twice control, blank-subtracted; signal enhancement, % at 5 µM; 0.11% of 210,000 active; AID 1230;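 active = signal enhancement of 30% or more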;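 note: luminescence tracks abundance of the self-degrading MDM2-luciferase fusion protein; higher signal means inhibition of MDM2 E3 ligase activity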
Target sequence (Q00987 whole entry, looked up, the tested form may be a part): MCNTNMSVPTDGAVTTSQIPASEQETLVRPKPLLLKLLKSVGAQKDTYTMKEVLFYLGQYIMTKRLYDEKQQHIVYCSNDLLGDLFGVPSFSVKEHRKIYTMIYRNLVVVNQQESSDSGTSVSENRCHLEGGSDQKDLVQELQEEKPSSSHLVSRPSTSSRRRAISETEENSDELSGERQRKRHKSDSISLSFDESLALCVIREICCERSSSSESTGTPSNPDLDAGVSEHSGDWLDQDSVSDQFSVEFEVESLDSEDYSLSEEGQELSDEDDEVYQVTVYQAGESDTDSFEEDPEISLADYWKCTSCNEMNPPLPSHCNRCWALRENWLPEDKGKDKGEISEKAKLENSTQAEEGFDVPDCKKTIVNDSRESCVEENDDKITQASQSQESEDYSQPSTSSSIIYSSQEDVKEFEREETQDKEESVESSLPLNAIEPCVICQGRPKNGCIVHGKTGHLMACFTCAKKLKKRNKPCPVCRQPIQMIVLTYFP
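test system = mammalian cells stably expressing self-ubiquitinating, self-degrading MDM2 E3–luciferase fusion | quantity = 2000 cells/well | incubation = cell settling 4 h, compound treatment 2 h, both 37 °C | signal = luminescence with SteadyLite reagent, 15 min at room temperature | evaluation = % enhancement relative to plate controls after blank subtraction | benchmarks = plate controls and plate blanks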
Numbers without * were called inactive; x = no result given.

SMILES | S1P3 antagonist | CHOP inhibitor | Hsp70 act | Mdm2 ligase inh
COc1ccc(C2c3c(-c4ccccc4O)n[nH]c3C(=O)N2Cc2ccco2)cc1OC (stereo unspecified) | -9 | 9 | x | -4
CCCCc1ccc(-n2c(Cc3cccs3)n[nH]c2=S)cc1 | -4 | 77* | 0 | -16
Cc1ccccc1/C=C/C1=NCCN1 | x | 99* | x | x
COc1ccc(S(=O)(=O)Nc2ccc3cn[nH]c3c2)cc1C | 1 | 25 | 0 | -12
COc1cc(OC)cc(C(=O)Nc2nnc(NC(=S)Nc3ccccc3)s2)c1 | -13 | 108* | 0 | -12
CCn1c(N)c(C(=O)NCc2cccnc2)sc1=S | 54* | 2 | 0 | -11
Cc1ccc(-n2cc(C(=O)c3cc(Cl)ccc3O)cc(C#N)c2=O)cc1 | 10 | 34 | 0 | 13
COC(=O)CNC(=O)CN1C(=O)N(c2cccc(Cl)c2)C(N(O)C(=O)Nc2cccc(Cl)c2)C1(C)C (stereo unspecified) | x | 15 | 0 | -2
C=CCc1cccc(CNc2nc3ccccc3n2CC)c1O | 38 | 34 | 0 | 1
Cc1ccc2c(c1)NC(=O)C(CC(=O)NCCCN1CCCCC1)O2 (stereo unspecified) | -8 | 14 | 0 | -8
CC1=CC(C)(C)N(C(=O)C(C)N2C(=O)c3ccccc3C2=O)c2c(C)cc(C)cc21 (stereo unspecified) | x | 105* | 0 | -21
COc1ccc(CCN=Cc2c(C)[nH]n(-c3ccc([N+](=O)[O-])cc3)c2=O)cc1OC | 0 | -20 | 0 | -16
CCOC(=O)c1c(CSc2ccc(C)cc2)oc2ccc(O)cc12 | 9 | 107* | 0 | 0
COc1cc(OC)c2c(C)cc(=O)oc2c1C(CCN1CCOCC1)c1ccc(N(C)C)cc1 (stereo unspecified) | x | 5 | x | -9
CN(C)C(CNC(=S)Nc1cccc(Cl)c1)c1ccccc1 (stereo unspecified) | -18 | -22 | 0 | -9
Cc1ccccc1OCc1nc(-c2ccc(Br)o2)no1 | x | 84* | 0 | -7
COc1cc([C@@H]2c3cc4c(cc3[C@@H](O)[C@H]3COC(=O)[C@H]23)OCO4)cc(OC)c1O[Si](C)(C)C(C)(C)C | x | 87* | x | 5
CC(C)(C)C1CCC2(CC1)C(C#N)=C(SCC(=O)NC1CCCCC1)NC(=O)C2C#N (stereo unspecified) | 32 | 81* | 0 | 5
COc1ccc(-n2c(=O)c3c(C)c(C)sc3n(Cc3ccc(F)cc3)c2=O)c(OC)c1 | -7 | -8 | 0 | -1
CCOC(=O)c1ccc(NC(=O)c2cccc(S(=O)(=O)N3c4ccccc4CC3C)c2)s1 (stereo unspecified) | 6 | 71* | 0 | -18
CC1(C)CC(=O)C=C(NCC2CCCO2)C1 (stereo unspecified) | -2 | -1 | 0 | -30
COc1cc(NC(=O)c2csc3c2CCCC3)ncn1 | 8 | 72* | 0 | -19
CCCCn1c(=O)[nH]c(=O)c2c1nc(-c1ccc(-c3ccc(F)cc3)o1)n2C | -5 | 13 | x | x
O=c1[nH]nc(CNc2ccc(Cl)cc2Cl)c2ccccc12 | 13 | 71* | 0 | -3
Cc1cccc(CN2C(=O)N/C(=C/c3ccc(C)s3)C2=O)c1 | x | 90* | 0 | -16
SMILES | S1P3 antagonist | CHOP inhibitor | Hsp70 act | Mdm2 ligase inh
Cc1cc(C(=O)Nc2ccc3c(c2)CCC3)c2ccccc2n1 | 11 | 26 | 0 | -8
CCOC(=O)C1=C(CSc2nc3ccccc3s2)NC(=O)NC1c1cc(C)ccc1C (stereo unspecified) | x | 75* | 0 | -20
Cc1nn(C(=O)c2ccco2)c(C)c1Sc1ccc(Cl)cc1 | -13 | 73* | 0 | 0
Cc1[nH]n(CCC#N)c(=O)c1CC(=O)N1CCN(c2ccccc2)CC1 | 9 | 2 | 0 | -18
CC(=O)Nc1ccc(S(=O)(=O)NCc2cn3c(C)csc3n2)cc1 | 10 | 12 | 0 | 3
COc1nc(N2CCCCCC2)nc(N2CCCCCC2)n1 | -8 | 88* | 0 | -22
O=C(NCc1ccccn1)C(=O)Nc1nc(C23CC4CC(CC(C4)C2)C3)cs1 | 1 | 71* | 0 | -9
Cc1nc2c3cc(F)ccc3n(Cc3ccccc3)c2s1 | 3 | 74* | 0 | x
CCOC(=O)C1CCCN(C(=O)C(C)(C)Oc2ccc(Cl)cc2)C1 (stereo unspecified) | -2 | 27 | 0 | 0
NC(=O)CC(NC(=O)Cc1cccc2ccccc12)c1ccc(N2CCC(Br)CC2)c([N+](=O)[O-])c1 (stereo unspecified) | x | 39 | x | -3
COC(=O)c1sccc1NC(=O)c1cc(-c2cc(C)ccc2C)nc2ccccc12 | x | 93* | 0 | -23
S=C(NCCC(c1ccccc1)c1ccccc1)Nc1ccc(Cl)cc1 | x | 78* | 0 | 5
C=C1CCN([C@H](C(=O)NCc2ccccc2)C(C)C)S(=O)(=O)c2ccccc21 | x | -16 | x | 6
O=C(NC1CCCCC1)c1ccc(CNc2nc(=S)[nH]c3ccccc23)cc1 | -1 | 11 | 0 | -14
CC(C)(C)NC(=O)NC(=O)COC(=O)COc1ccc2c(c1)CCC2 | 11 | 85* | 0 | -7
CS(=O)(=O)N(CC(=O)Nc1ccc(F)c(F)c1)c1cccc([N+](=O)[O-])c1 | -5 | 10 | 0 | -9
Cc1cc(C)c2c(CC(=O)Nc3nccs3)coc2c1 | 21 | 82* | 0 | 14
CC(C)(C)NC(=O)NC(=O)COC(=O)CCC1CCCC1 | 2 | 77* | x | x
CCCCNC(=O)CS(=O)Cc1nc(-c2ccc(C)cc2)oc1C (stereo unspecified) | -20 | 25 | 0 | -12
CCOC(=O)c1cc(CC)sc1/N=C/c1c(O)ccc2ccccc12 | -2 | 9 | 0 | 11
COC(=O)c1ccc(C2C(C(=O)Nc3ccc(C)cc3C)=C(C)Nc3ncnn32)cc1 (stereo unspecified) | -19 | 19 | x | -4
C=C(C)Cn1c(-c2ccncc2)n[nH]c1=S | -8 | 22 | 0 | 1
Cc1nc(-c2ccc(C(=O)NCCO)cc2)cs1 | -7 | -9 | 0 | -9
CCc1ccc(Nc2nc(N)nc(CSc3nnnn3-c3ccccc3)n2)cc1 | -11 | 88* | 0 | -15
COc1ccc(C2=Nn3c(nnc3-c3ccccc3OC)SC2)cc1OC | 54* | x | 0 | 16
SMILES | S1P3 antagonist | CHOP inhibitor | Hsp70 act | Mdm2 ligase inh
Cc1cc(C(=O)N/N=C/c2cc(Br)cc(Br)c2OC(=O)c2ccccc2)n[nH]1 | -4 | 81* | 0 | -4
Cc1ccc(-n2c(C)nc3c(cnn3-c3ccc(F)cc3)c2=O)cc1C | -11 | 48 | -1 | -20
Cc1[nH]c2ccccc2c1NC(=O)CN1CCN(c2cccc(C(F)(F)F)c2)CC1 | 0 | 61 | 0 | -2
CCOC(=O)c1cnc(SCc2cccc(C)c2)nc1N | x | 59 | 0 | -12
CC1=CC(=C(C#N)c2nc3ccccc3s2)C=C(C)N1CC1CCCO1 (stereo unspecified) | -6 | -56 | 0 | -2
O=C(Nc1ccccc1)c1cc2ccc3ccccc3c2s1 | 10 | -8 | x | -6
C=CCNC(=O)c1ccc(CNS(=O)(=O)c2ccc(NC(C)=O)cc2)cc1 | x | -10 | 0 | -14
